Laboratory results from ChEMBL document CHEMBL1131579, “Nitroaromatic amino acids as inhibitors of neuronal nitric oxide synthase” (J Med Chem, 1998).

How the values were obtained:
Nitric oxide synthase 1 [1] = molecular target: T1, Nitric oxide synthase 1 (Rattus norvegicus, UniProt P29476); experiment: Inhibitory activity against isomeric form of Neuronal nitric oxide synthase measured by citrulline assay
How it was run: (§1)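 Rat brain cytosol as nNOS source. Incubated 20 min at ambient temperature with 10 μM purified L-[2,3-3H]arginine, 1 mM NADPH, 2 mM CaCl2 and varying inhibitor. Stopped with EGTA/EDTA/HEPES buffer, pH 5.5. [3H]citrulline separated on Dowex 50WX-8 (Na+) and counted by liquid scintillation. IC50 reported.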

[2] = molecular target: T2, Nitric oxide synthase, inducible (Mus musculus, UniProt P29477); experiment: Inhibition of radiolabeled arginine conversion to citrulline by isomeric form of Inducible nitric oxide synthase from mouse RAW 264.7 cells; assay type: cell-based
T2 sequence (P29477 whole entry): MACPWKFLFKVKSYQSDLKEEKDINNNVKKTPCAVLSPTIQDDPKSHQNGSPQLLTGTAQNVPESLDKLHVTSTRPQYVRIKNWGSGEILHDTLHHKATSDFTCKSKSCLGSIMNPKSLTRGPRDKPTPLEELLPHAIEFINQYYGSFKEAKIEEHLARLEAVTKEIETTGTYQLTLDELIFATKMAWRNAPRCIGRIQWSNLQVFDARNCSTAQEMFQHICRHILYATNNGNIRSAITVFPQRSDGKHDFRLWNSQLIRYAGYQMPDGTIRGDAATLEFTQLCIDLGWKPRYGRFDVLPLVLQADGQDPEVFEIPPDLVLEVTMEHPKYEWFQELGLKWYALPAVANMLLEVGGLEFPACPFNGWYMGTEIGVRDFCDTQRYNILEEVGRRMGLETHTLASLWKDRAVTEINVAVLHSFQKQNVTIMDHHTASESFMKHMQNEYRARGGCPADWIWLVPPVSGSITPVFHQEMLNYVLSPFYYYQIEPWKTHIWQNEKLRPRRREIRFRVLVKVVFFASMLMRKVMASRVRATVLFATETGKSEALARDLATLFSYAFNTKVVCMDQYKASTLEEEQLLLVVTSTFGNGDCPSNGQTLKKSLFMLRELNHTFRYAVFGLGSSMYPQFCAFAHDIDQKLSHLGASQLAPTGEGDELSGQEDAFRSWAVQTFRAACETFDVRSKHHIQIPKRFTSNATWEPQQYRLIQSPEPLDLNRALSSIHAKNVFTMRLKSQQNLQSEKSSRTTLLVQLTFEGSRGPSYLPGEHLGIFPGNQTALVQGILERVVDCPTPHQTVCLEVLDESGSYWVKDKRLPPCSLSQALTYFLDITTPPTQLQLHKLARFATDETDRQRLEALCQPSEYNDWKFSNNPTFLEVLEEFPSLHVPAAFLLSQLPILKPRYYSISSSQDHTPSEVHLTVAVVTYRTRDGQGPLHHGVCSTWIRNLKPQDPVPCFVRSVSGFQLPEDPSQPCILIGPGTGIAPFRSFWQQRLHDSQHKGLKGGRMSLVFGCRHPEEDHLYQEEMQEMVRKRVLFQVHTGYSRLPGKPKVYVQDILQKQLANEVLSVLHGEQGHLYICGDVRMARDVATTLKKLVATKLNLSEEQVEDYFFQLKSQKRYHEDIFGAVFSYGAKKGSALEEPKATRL
How it was run: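 Incubated 20 min at ambient temperature with 10 μM [3H]arginine, 1 mM NADPH, no Ca2+, and varying inhibitor. Stopped with EGTA/EDTA buffer, pH 5.5; [3H]citrulline separated on Dowex cation exchanger and counted by scintillation. IC50.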

Nitric oxide synthase 3 = molecular target: T3, Nitric oxide synthase 3 (Bos taurus, UniProt P29473); experiment: Inhibitory activity of conversion of radiolabeled arginine to citrulline by isomeric form of nitric oxide synthase Endothelial nitric oxide synthase from cultured bovine aortic endothelial cells; assay type: cell-based, Endothelial cell
T3 sequence (P29473 whole entry): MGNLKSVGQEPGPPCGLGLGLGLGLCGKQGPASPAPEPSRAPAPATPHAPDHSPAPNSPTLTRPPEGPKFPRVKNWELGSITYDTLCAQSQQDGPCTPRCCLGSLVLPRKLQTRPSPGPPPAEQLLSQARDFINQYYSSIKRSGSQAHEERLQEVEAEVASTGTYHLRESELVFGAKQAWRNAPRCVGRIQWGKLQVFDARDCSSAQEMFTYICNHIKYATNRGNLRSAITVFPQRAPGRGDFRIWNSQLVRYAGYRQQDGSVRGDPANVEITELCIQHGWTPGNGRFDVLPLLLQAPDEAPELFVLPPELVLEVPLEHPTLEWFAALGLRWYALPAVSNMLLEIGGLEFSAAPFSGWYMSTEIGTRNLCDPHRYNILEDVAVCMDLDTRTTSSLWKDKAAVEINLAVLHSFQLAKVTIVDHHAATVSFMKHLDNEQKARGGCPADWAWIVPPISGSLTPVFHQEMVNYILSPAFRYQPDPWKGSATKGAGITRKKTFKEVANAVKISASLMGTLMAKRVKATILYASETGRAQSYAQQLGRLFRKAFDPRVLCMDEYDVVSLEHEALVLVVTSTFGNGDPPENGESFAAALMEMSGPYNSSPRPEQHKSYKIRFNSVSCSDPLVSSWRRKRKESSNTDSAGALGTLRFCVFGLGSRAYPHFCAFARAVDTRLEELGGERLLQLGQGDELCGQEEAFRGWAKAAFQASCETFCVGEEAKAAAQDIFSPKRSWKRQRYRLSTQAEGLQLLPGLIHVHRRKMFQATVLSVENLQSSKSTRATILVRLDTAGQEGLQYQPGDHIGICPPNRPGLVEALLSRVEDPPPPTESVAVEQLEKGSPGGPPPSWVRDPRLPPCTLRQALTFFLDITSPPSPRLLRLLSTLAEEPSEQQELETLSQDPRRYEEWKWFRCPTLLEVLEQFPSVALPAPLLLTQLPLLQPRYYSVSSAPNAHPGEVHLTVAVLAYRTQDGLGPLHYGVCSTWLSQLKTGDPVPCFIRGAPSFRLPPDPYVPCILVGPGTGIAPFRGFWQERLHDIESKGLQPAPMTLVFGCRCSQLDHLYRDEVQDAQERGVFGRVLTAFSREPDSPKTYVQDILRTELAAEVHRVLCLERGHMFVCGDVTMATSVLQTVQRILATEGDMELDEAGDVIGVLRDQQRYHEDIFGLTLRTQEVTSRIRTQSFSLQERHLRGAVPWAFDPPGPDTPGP
How it was run: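 eNOS taken from the CHAPS-solubilized particulate fraction of cultured bovine aortic endothelial cells. Incubated 20 min at ambient temperature with 10 μM L-[2,3-3H]arginine, 1 mM NADPH, 2 mM CaCl2 and graded inhibitor. Stopped at pH 5.5 with EGTA/EDTA; [3H]citrulline isolated on cation-exchange column and counted by scintillation. IC50.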

Nitric oxide synthase 1 [3] = molecular target: T1, Nitric oxide synthase 1; experiment: Inhibition of arginine to citrulline conversion by Neuronal nitric oxide synthase from rat brain; how it was run: as §1
Rattus norvegicus [4] = species: Rattus norvegicus; experiment: Percent reversal of ACh-induced relaxation at 100 uM in rat thoracic aorta; assay type: functional
Rattus norvegicus [5] = species: Rattus norvegicus; experiment: Inhibitory activity against N-methyl-D-aspartate (NMDA)-induced cyclic GMP accumulation in rat cerebellar slices; assay type: functional
How it was run: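 Cerebellar slices (0.3 mm, coronal and sagittal) from 8–10-day-old rats, preincubated 105 min in Krebs buffer under 95% O2/5% CO2 at 37 °C, then equilibrated 15 min. Test compound added, followed by 500 μM NMDA for 3 min. Stopped with 50 mM sodium acetate and flash-frozen in liquid nitrogen; cGMP measured by radioimmunoassay after sonication.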

Rattus norvegicus [6] = species: Rattus norvegicus; experiment: E max (%) calculated for reversal of ACh-induced relaxation in rat thoracic aorta; assay type: functional
How it was run: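 Male Sprague-Dawley rat (350–375 g) thoracic aortic rings, endothelium preserved, held at 1.25 g resting tension at 37 °C in Krebs buffer (pH 7.4) containing 5 μM indomethacin, gassed with 5% CO2 in O2. After 1 h equilibration, rings were precontracted with 1 μM phenylephrine and relaxed with 1 μM ACh. Inhibitor was then added cumulatively, plateau between additions, to build a reversal concentration-response curve.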

Rattus norvegicus [7] = species: Rattus norvegicus; experiment: Effective concentration for reversal of ACh-induced relaxation in rat thoracic aorta; assay type: functional
How it was run: (§2)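 Male Sprague-Dawley rat (350–375 g) thoracic aortic rings, endothelium spared, held at 1.25 g resting tension in Krebs buffer (pH 7.4) with 5 μM indomethacin, 37 °C, 5% CO2 in O2. After 1 h equilibration: 1 μM phenylephrine precontraction, then 1 μM ACh relaxation to plateau. Cumulative inhibitor additions, each to plateau, give a concentration-response curve for reversal of the relaxation.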

Rattus norvegicus [8] = species: Rattus norvegicus; experiment: Reversal of ACh-induced relaxation in rat thoracic aorta; assay type: functional; how it was run: as §2

T1 sequence (P29476 whole entry): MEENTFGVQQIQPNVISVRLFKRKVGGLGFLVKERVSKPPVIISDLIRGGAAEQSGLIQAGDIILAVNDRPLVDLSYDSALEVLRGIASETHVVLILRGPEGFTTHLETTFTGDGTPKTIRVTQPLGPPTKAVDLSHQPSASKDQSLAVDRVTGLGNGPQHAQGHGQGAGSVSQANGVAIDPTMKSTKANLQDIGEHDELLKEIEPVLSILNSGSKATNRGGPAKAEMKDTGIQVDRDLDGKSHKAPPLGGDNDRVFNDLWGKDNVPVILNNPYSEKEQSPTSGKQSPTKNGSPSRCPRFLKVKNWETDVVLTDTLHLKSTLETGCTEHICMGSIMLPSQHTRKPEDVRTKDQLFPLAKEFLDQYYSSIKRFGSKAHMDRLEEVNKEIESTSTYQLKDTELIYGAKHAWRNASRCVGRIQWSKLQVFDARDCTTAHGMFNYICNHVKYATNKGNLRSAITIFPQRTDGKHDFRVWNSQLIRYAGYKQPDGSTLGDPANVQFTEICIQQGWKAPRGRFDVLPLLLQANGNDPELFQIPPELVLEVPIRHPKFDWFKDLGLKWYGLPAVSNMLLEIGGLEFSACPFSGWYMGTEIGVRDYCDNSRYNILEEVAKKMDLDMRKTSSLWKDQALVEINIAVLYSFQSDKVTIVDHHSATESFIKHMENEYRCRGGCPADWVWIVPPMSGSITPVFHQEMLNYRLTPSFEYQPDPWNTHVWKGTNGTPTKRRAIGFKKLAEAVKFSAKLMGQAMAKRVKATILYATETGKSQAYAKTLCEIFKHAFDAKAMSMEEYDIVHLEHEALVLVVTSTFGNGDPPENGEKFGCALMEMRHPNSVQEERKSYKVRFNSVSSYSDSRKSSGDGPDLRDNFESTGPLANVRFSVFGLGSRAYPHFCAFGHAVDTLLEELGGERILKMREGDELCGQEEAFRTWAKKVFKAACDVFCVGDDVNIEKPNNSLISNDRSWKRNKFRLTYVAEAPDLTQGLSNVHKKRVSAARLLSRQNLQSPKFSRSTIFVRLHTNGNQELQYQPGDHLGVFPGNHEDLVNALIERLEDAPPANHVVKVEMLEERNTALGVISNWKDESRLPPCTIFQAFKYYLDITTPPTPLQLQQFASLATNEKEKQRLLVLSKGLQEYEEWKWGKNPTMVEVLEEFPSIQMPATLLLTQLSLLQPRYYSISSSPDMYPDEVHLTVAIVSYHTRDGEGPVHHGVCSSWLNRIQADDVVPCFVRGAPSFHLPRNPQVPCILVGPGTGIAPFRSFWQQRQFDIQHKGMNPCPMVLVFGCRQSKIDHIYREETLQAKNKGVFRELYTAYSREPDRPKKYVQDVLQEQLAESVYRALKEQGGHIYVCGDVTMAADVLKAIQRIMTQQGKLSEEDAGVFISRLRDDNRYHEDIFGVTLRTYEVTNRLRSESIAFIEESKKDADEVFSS

Row | SMILES | IC50 (Nitric oxide synthase 1 [1]) [µM] | IC50 [2] [µM] | IC50 (Nitric oxide synthase 3) [µM] | IC50 (Nitric oxide synthase 1 [3]) [µM] | further results
1 | Cc1cccc(NCCC[C@H](N)C(=O)O)c1 | – | > 100 | – | > 100 | –
2 | N[C@@H](CCCNc1ccccc1[N+](=O)[O-])C(=O)O | 100 | > 100 | 100 | – | –
3 | Cc1ccc([N+](=O)[O-])c(NCC[C@H](N)C(=O)O)c1 | – | > 100 | – | > 100 | –
4 | Cc1ccc([N+](=O)[O-])c(N)c1 | 70 | – | – | – | –
5 | Cc1ccc(NCCC[C@H](N)C(=O)O)c([N+](=O)[O-])c1 | > 100 | > 100 | – | – | –
6 | N[C@@H](CCCNc1cc(O)ccc1[N+](=O)[O-])C(=O)O | – | > 100 | – | > 100 | –
7 | CNC(=N)NCCC[C@H](N)C(=O)O [TILARGININE] | – | – | – | – | IC50 (Rattus norvegicus [5]): 3 µM; Emax (Rattus norvegicus [6]): 119%; EC50 (Rattus norvegicus [7]): 14 µM
8 | N[C@@H](CCCNc1ccc([N+](=O)[O-])cc1[N+](=O)[O-])C(=O)O | 100 | – | – | – | –
9 | N[C@@H](CCCNc1ccc(C(=O)O)cc1[N+](=O)[O-])C(=O)O | > 100 | > 100 | – | – | –
10 | N[C@@H](CCCNc1ccc(F)cc1[N+](=O)[O-])C(=O)O | > 100 | > 100 | > 100 | – | –
11 | Cc1cccc(SCCC[C@H](N)C(=O)O)c1 | – | > 100 | – | > 100 | –
12 | N=C(NCCC[C@H](N)C(=O)O)N[N+](=O)[O-] [NITROARGININE] | – | 14 | – | – | IC50 (Rattus norvegicus [5]): 0.2 µM; Emax (Rattus norvegicus [6]): 138%; EC50 (Rattus norvegicus [7]): 3 µM
13 | N[C@@H](CCCNc1c([N+](=O)[O-])cccc1[N+](=O)[O-])C(=O)O | 30 | – | 60 | – | –

Now from value to compound, other results behind:

Row | IC50 (Nitric oxide synthase 1 [1]) [µM] | IC50 [2] [µM] | IC50 (Nitric oxide synthase 3) [µM] | IC50 (Nitric oxide synthase 1 [3]) [µM] | SMILES | further results
14 | > 100 | > 100 | – | – | N[C@@H](CCCNc1ccc(C(F)(F)F)cc1[N+](=O)[O-])C(=O)O | –
15 | – | 9 | 20 | 2.5 | Cc1ccc([N+](=O)[O-])c(NCCCCN)c1 | –
16 | – | 11 | 5 | 2.5 | Cc1ccc([N+](=O)[O-])c(NCCC[C@H](N)C(=O)O)c1 | Emax at 100 µM (Rattus norvegicus [4]): 41%; IC50 (Rattus norvegicus [5]): 33 µM
17 | – | 4 | 9 | 5 | Cc1ccc([N+](=O)[O-])c(SCCC[C@H](N)C(=O)O)c1 | IC50 (Rattus norvegicus [5]): 37 µM
18 | – | 5 | 40 | 3 | Cc1ccc([N+](=O)[O-])c(NCCC[C@H](N)CO)c1 | Emax (Rattus norvegicus [8]): 106%; EC50 (Rattus norvegicus [7]): 17 µM
19 | – | 80 | 10 | 4 | Cc1ccc([N+](=O)[O-])c(OCCC[C@H](N)C(=O)O)c1 | –
